We go through eleven molecules from PMC6034632 (Science translational medicine, 2017).

Series [1] relates to NK1R endocytosis in HEK293 cells. Nature of the series: BRET assay of SP-induced NK1R endocytosis. It counts as cell-based, human. The conditions noted are these: SP 1 or 10 nM. In a few lines:
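NK1R C-terminally fused to RLUC8 was co-expressed in HEK293 cells with Venus-tagged KRAS (plasma membrane marker) or RAB5A (early endosome marker). Receptor proximity to each compartment was tracked as SP-induced BRET over time. Observations were in triplicate, n ≥ 3 experiments.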

In a further series the test system is HEK-NK1R cells. As to the kind of experiment: Endocytosis of fluorescent Alexa Fluor 568–SP. It counts as cell-based, human.
Series [2] concerns nuclear ERK activity (NK1R, HEK293 cells). As to the kind of experiment: FRET biosensor NucEKAR, SP-induced nuclear ERK activity. It counts as cell-based, human. The note with it: for SP stimulation of nuclear ERK: SP 1 nM, HEK293, NucEKAR. In a few lines: (§1)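 HEK293 cells expressed NK1R plus a genetically encoded FRET biosensor targeted to the cytosol, nucleus or plasma membrane (ERK, PKC or cAMP sensors). Ratiometric imaging followed time courses after SP, with the maximal signal set by a positive control. Responses were integrated as area under the curve.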

The test system of series [3] is cytosolic PKC activity (NK1R, HEK293 cells). As to the kind of experiment: FRET biosensor CytoCKAR, SP-induced cytosolic PKC activity. It counts as cell-based, human. The note with it: SP 1 nM. The gist of the method:
as §1

Series [4] relates to cytosolic cAMP (NK1R, HEK293 cells). Nature of the series: FRET biosensor CytoEpac2, SP-induced cytosolic cAMP. It counts as cell-based, human. The conditions noted are these: SP 1 nM. In a few lines:
as §1

For series [5], the system named is cytosolic ERK activity (NK1R, HEK293 cells). As to the kind of experiment: FRET biosensor CytoEKAR, SP-induced cytosolic ERK activity. It counts as cell-based, human. The note with it: SP 1 nM. The gist of the method: as §1
In series [6] the test system is plasma membrane cAMP (NK1R, HEK293 cells). Nature of the series: FRET biosensor pmEpac2, SP-induced plasma membrane cAMP. It counts as cell-based, human. The note with it: SP 1 nM. The gist of the method: as §1
Series [7] concerns plasma membrane PKC activity (NK1R, HEK293 cells). Nature of the series: FRET biosensor pmCKAR, plasma membrane PKC activity. It counts as cell-based, human. The conditions noted are these: SP 1 nM. In a few lines: as §1
Series [8] has as its system NK1R-positive neurons in lamina I of the dorsal horn. As to the kind of experiment: Cell-attached patch clamp recordings of SP-induced firing in spinal cord slices. It counts as cell-based, rat. The conditions noted are these: for reduction of number of SP-stimulated action potentials: compared to controls; for inhibition of SP-induced firing time of lamina I neurons: slices preincubated with inhibitor, versus vehicle control. The gist of the method: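 Cell-attached patch clamp recordings were made from second-order lamina I neurons in rat spinal cord slices. SP was applied at 1 μM for 2 min, then washed out. Slices were exposed to test compound for 60 min, washed, and challenged with SP 60 min later. Firing rate was taken as events per 2 min normalized to the 2-min rate, and duration as time to the last action potential. Six to 7 neurons per group.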

Series [9] relates to NK1R-IR endocytosis in spinal neurons. As to the kind of experiment: SP-induced NK1R-IR endocytosis in spinal cord slices. It counts as cell-based. The note with it: rat spinal cord slices, SP 1 μM 5 min.
For another series, the system named is lamina I/IIo neurons. As to the kind of experiment: EPSC induced by primary afferent stimulation. It counts as cell-based. The conditions noted are these: n = 11 neurons.
In series [10] the test system is SP and CGRP release from dorsal spinal cord. Nature of the series: Capsaicin-stimulated neuropeptide release from segments of dorsal spinal cord. The note with it: segments of mouse dorsal spinal cord, n = 6 experiments.
Series [11] relates to pERK in lamina I/II dorsal horn neurons. Nature of the series: Capsaicin-stimulated ERK phosphorylation in dorsal horn neurons in vivo. The note with it: rat, intrathecal inhibitor, intraplantar capsaicin.
Series [12] has as its system contralateral paw withdrawal. The note with it: mouse, in vivo.
The test system of series [13] is capsaicin-evoked mechanical allodynia. Nature of the series: Capsaicin-evoked mechanical allodynia in rat. The note with it: intrathecal. It counts as in vivo.
In series [14] the test system is formalin nocifensive response. Nature of the series: Nocifensive behavior after intraplantar formalin. It counts as in vivo, mouse. The conditions noted are these: mice, intrathecal endocytosis inhibitors.
Series [15] relates to HEK293 / HEK-NK1R-GFP cells. As to the kind of experiment: Uptake and trafficking of tripartite probes. The conditions noted are these: effect of dynamin inhibitor. It counts as cell-based, human. The gist of the method: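 HEK293 or HEK-NK1R–GFP cells were incubated with Cy5-labelled cholestanol-conjugated probes, either continuously for 4 hours or as a 30 or 60 min pulse, washed and recovered 4 hours. NK1R-GFP cells received SP to drive receptor endocytosis. Localization to plasma membrane and RAB5A-RFP– or NK1R-GFP–positive endosomes was imaged, with or without dynamin inhibitor.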

A further series concerns motor behavior. The conditions noted are these: mouse, in vivo.
A further series deals with PKCα. The note with it: cited from earlier work.
The test system of series [16] is capsaicin-induced mechanical allodynia. It counts as in vivo, mouse. The note with it: mice, intrathecal injection 3 hours before intraplantar capsaicin.
The target in a further series is NK1R (HEK-NK1R cells) (Homo sapiens, UniProt P25103). As to the kind of experiment: SP-stimulated Ca2+ signaling. It counts as cell-based. The conditions noted are these: 10 nM antagonist.
NK1R (HEK-NK1R cells), sequence (P25103 whole entry, species assumed): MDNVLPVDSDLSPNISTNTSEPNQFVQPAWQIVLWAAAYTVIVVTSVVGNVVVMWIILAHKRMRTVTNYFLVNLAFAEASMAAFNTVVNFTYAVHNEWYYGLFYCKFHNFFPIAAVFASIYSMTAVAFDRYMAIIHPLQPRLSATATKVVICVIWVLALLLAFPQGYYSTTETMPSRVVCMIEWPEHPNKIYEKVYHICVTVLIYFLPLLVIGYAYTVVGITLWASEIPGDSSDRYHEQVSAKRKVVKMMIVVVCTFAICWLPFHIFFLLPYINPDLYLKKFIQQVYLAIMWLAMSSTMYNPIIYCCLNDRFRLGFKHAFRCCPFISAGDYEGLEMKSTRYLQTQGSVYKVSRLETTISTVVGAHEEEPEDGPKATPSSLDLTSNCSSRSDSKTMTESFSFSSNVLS
In series [17] the test system is CFA-induced mechanical hyperalgesia. As to the kind of experiment: CFA-induced mechanical hyperalgesia, von Frey. The conditions noted are these: mice, intrathecal 36 hours after intraplantar CFA. It counts as in vivo, mouse. In a few lines:
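Mice received intraplantar CFA; 36 hours later test compound was given intrathecally. Mechanical hyperalgesia was read as von Frey filament withdrawal responses of the CFA-injected paw over the following hours. Groups were compared to control by ANOVA with Dunnett's test.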

In series [18] the test system is NK1R-IR in lamina I neurons. Nature of the series: NK1R endocytosis in spinal neurons in vivo after intraplantar capsaicin. The conditions noted are these: rat, intraplantar capsaicin alone (vehicle-treated control 80.7 ± 1.6), 10 min.
The nature of series [19]: Degradation by membranes prepared from spinal cord. It counts as in vitro ADME, mouse.
[20] abbreviates: rat spinal cord slices, SP 1 μM 2 min.

*1 amine or outer side, *2 acyl side, *3 side chain or, on linkers, in order; H or OH if unused. Where a SMILES comes first, the peptide text is derived from it. Bridges are numbered along the chain shown (N, C = ends). [ ]: non-standard residue; d: D form. The star is where a group is joined. Leu(3R-OH,Nα-propionyl) = CCC(=O)N[C@H](C(=O)*)[C@H](O)C(C)C; X1 = CC(C)[C@@H](O[*:3])[C@H](N[*:1])C(=O)[*:2]; NMeT = CN[C@H](C(=O)O)[C@@H](C)O; dPhLac = O=C(O)[C@H](O)Cc1ccccc1; NMeA = CN[C@@H](C)C(=O)O; NMeDha = C=C(NC)C(=O)O

In the case of `O=C(N/N=C/c1cc(O)c(O)cc1O)c1cc2ccccc2cc1O` [Dy4, Dyngo-4a], the “SP-induced NK1R endocytosis” value in [1] is listed as “inhibited NK1R endocytosis”. The “endocytosis of fluorescent Alexa Fluor 568–SP” value in the series with HEK-NK1R cells was “inhibited endocytosis”. Further, the “SP stimulation of nuclear ERK” value in series [2] was “abolished”. For the same molecule, in [3], the “SP stimulation of cytosolic PKC” value is “abolished”. For the same molecule, the “SP stimulation of cytosolic cAMP” value in series [4] is reported as “abolished”. For the same molecule, the “SP activation of cytosolic ERK” value in series [5] is “did not affect”. Moreover, the “SP activation of plasma membrane cAMP” value in series [6] is “did not affect”. The “plasma membrane PKC activity” value in [7] is listed as “amplified plasma membrane PKC activity”. Besides, in [8] (setting [20]), the “initial onset of SP-induced firing” value is on record as “did not affect the initial onset”; the “sustained SP-induced firing (firing rate and firing time)” value is on record as “prevented the sustained response”. Further, in series [8] (rat spinal cord slices, SP 1 μM 2 min, endocytosis inhibitor), the “SP-induced firing rate (events per 2 min, normalized to rate at 2 min)” value is 342.1 ± 120.7 events per 2 min. Further, in [9], the “SP-stimulated NK1R-IR endocytosis in spinal neurons” value was “inhibited NK1R endocytosis”. For the same molecule, the “generation of excitatory postsynaptic currents (EPSCs)” value in the series with lamina I/IIo neurons is given as “did not affect”. In addition, the “capsaicin-stimulated release of SP or CGRP” value in series [10] is recorded as “did not affect”. Moreover, the “capsaicin-stimulated ERK activation in spinal neurons” value in series [11] is reported as “prevented capsaicin-stimulated ERK activation”. For the same molecule, the “withdrawal responses of the contralateral paw” value in [12] is “did not affect”. Further, the “capsaicin-evoked mechanical allodynia in rat” value in [13] is “inhibited capsaicin-evoked mechanical allodynia”. Moreover, in [14], the “nocifensive response to intraplantar formalin” value was “blunted both the early (noninflammatory) and late (inflammatory) phases”. Besides, the “uptake of Chol-conjugated tripartite probes” value in series [15] is on record as “inhibited uptake”. Further, the rotarod latency result in the series on motor behavior was “did not affect”.

On to `O=C(O)CN(CCOCCOCCN(CC(=O)O)CC(=O)O)CC(=O)O` [EGTA], for which the “SP stimulation of cytosolic PKC” value in series [3] is reported as “prevented activation of cytosolic PKC”. Further, the “SP stimulation of cytosolic cAMP” value in series [4] is listed as “prevented SP generation of cytosolic cAMP”.

As for `CN(C)CCCn1cc(C2=C(c3c[nH]c4ccccc34)C(=O)NC2=O)c2ccccc21` [GF109203X], the “SP stimulation of cytosolic cAMP” value in [4] is “prevented SP generation of cytosolic cAMP”. In series [8], the “reduction of number of SP-stimulated action potentials” value came out at 61 ± 15% and the “inhibition of SP-induced firing time of lamina I neurons” value came out at 56.8 ± 8.2%. Moreover, the “inhibiting PKCα” value in the series with PKCα is 4 % control.

Regarding `FC(F)(F)c1cc(CO[C@H]2CCCN[C@H]2c2ccccc2)cc(C(F)(F)F)c1` [L-733,060], the capsaicin-evoked mechanical allodynia result in series [16] is recorded as “antinociceptive only at 1 hour”. For the same molecule, the “% inhibition against 1 nM SP, Ca2+ signaling” value at NK1R (HEK-NK1R cells) amounted to 40.8 ± 8.9%.

`O=C1NC(=NS(=O)(=O)c2cccc3ccccc23)S/C1=C\c1ccc(Br)cc1` [PS2, Pitstop-2]: in series [1], the “SP-induced NK1R endocytosis” value is “inhibited NK1R endocytosis”. In addition, the “endocytosis of fluorescent Alexa Fluor 568–SP” value in the series with HEK-NK1R cells is reported as “inhibited endocytosis”. For the same molecule, in series [2], the “SP stimulation of nuclear ERK” value is “abolished”. The “SP stimulation of cytosolic PKC” value in [3] is given as “abolished”. Moreover, the “SP stimulation of cytosolic cAMP” value in [4] is given as “abolished”. In addition, the “SP activation of cytosolic ERK” value in series [5] is listed as “did not affect”. For the same molecule, the “SP activation of plasma membrane cAMP” value in series [6] is on record as “did not affect”. The “plasma membrane PKC activity” value in series [7] is reported as “amplified plasma membrane PKC activity”. For the same molecule, the “capsaicin-stimulated release of SP or CGRP” value in series [10] is listed as “did not affect”. Moreover, the “capsaicin-stimulated ERK activation in spinal neurons” value in [11] is on record as “prevented capsaicin-stimulated ERK activation”. In addition, the “withdrawal responses of the contralateral paw” value in [12] was “did not affect”. The “nocifensive response to intraplantar formalin” value in series [14] was “blunted both the early (noninflammatory) and late (inflammatory) phases”. The rotarod latency result with motor behavior is “did not affect”.

On to `CC(C)Oc1cccc(CC(=O)N2CCC[C@@](CC[N+]34CCC(c5ccccc5)(CC3)CC4)(c3ccc(Cl)c(Cl)c3)C2)c1.[Cl-]` [SR140,333], for which the “SP-induced nuclear ERK (endosomal NK1R) 4 hours after pulse” value in series [2] (pulse-incubated 30 min, washed, SP 4 hours later) is on record as “unable to effectively inhibit persistent NK1R signaling in endosomes”. The CFA mechanical hyperalgesia entry in series [17] was “minor”.

For `N#CC(=C(/N)Sc1ccccc1N)/C(C#N)=C(/N)Sc1ccccc1N` [U0126], in series [8], the “reduction of number of SP-stimulated action potentials” value is on record as 84 ± 5% and the “inhibition of SP-induced firing time of lamina I neurons” value amounted to 67.5 ± 8.3%.

Regarding `COc1ccc2c(c1)CC[C@@H]1[C@@H]2CC[C@]2(C)[C@@H](NCCCCCCN3C(=O)C=CC3=O)CC[C@@H]12` [U73122], the “SP stimulation of cytosolic PKC” value in series [3] is reported as “prevented activation of cytosolic PKC”.

For the molecule `C=C1C(=O)N[C@@H](C)C(=O)N(C)[C@@H](C)C(=O)N[C@@H]([C@H](OC(=O)[C@@H](NC(=O)CC)[C@H](O)C(C)C)C(C)C)C(=O)N(C)[C@@H]([C@@H](C)OC)C(=O)O[C@H](C(C)C)[C@H](NC(C)=O)C(=O)O[C@H](Cc2ccccc2)C(=O)N1C` [UBO-QIC] (Ac-[X1][dPhLac][NMeDha]A[NMeA][X1](Leu(3R-OH,Nα-propionyl))[NMeT](Me); ester 1-C), the “SP-induced NK1R endocytosis” value in series [1] is “did not affect NK1R endocytosis”. Besides, in [2], the “SP stimulation of nuclear ERK” value is on record as “prevented SP activation of nuclear ERK”. In series [3], the “SP stimulation of cytosolic PKC” value is reported as “prevented activation of cytosolic PKC”. Besides, the “SP stimulation of cytosolic cAMP” value in series [4] is recorded as “prevented SP generation of cytosolic cAMP”.

Turning to `COc1cc(CNC(=O)CCCC/C=C/C(C)C)ccc1O` [capsaicin], the “% NK1R-IR within 0.5 μm of plasma membrane” value in series [18] was determined as 42.1 ± 5.6%.

As for substance P [SP], in series [19], the “degradation by spinal cord membranes” value is given as “rapidly degraded”.
